Reference: ChEMBL document CHEMBL1122210, “(2-Chloroethyl)nitrosourea congeners of amino acid amides” (J Med Chem, 1982)

What was measured:
L1210 [1] = test: Tested for Number of 60 days survivors per 5 treated mice against mouse leukemia L1210 cells; format: functional
Method in brief: (§1)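 Male BDF1 hybrid mice inoculated ip with 10⁶ L1210 lymphoid leukemia cells; compounds dissolved in distilled water, given ip once daily for 3 days starting 24 h after implantation (day 1). %ILS = 100(T/C−1) versus untreated tumor-bearing controls, counting 60-day survivors; 60-day survivors tallied per treated group.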

L1210 [2] = test: Tested for ratio of maximal effective dose/the dose which gives 30% ILS against mouse leukemia L1210 cells; format: cell-based
Method in brief: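 In the L1210 model (male BDF1 mice, 10⁶ cells ip, ip dosing in distilled water once daily on days 1–3), therapeutic index is the maximal effective dose divided by the dose giving 30% ILS. ILS = 100(T/C-1), 60-day survivors included.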

L1210 [3] = test: Tested for Percent increase in life span against mouse leukemia L1210 cells; format: functional; method in brief: as §1
L1210 [4] = test: Tested for Maximal effective dose against mouse leukemia L1210 cells; format: functional
Method in brief: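 Male BDF1 hybrid mice inoculated ip with 10⁶ L1210 lymphoid leukemia cells; compounds in distilled water given ip once daily for 3 days starting 24 h after implantation (day 1). Percent ILS = 100(T/C-1) versus untreated tumor-bearing controls, counting 60-day survivors. Maximal effective dose recorded.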

L1210 [5] = test: Tested for Mean survival days against mouse leukemia L1210 cells; format: functional; method in brief: as §1
[6] = Tested in vitro for Half- life period of the compound; format: ADME
[7] = Tested for the toxicity after iv administration in SLC-BDF1 male mice; format: organism-based; settings: SLC-BDF1, mouse, in vivo
Method in brief: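 SLC-BDF1 male mice, 5 weeks old, six per group, single intravenous injection; deaths observed for 21 days; LD50 with 95% fiducial limits by the Litchfield-Wilcoxon method.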

[8] = Tested for the toxicity after ip administration in SLC-BDF1 male mice; format: organism-based; settings: SLC-BDF1, mouse, in vivo
Method in brief: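 SLC-BDF1 male mice, 5 weeks old, six per group, single intraperitoneal injection; deaths observed for 21 days; LD50 with 95% fiducial limits by the Litchfield-Wilcoxon method.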

Row | SMILES | Survivors (L1210 [1]) | Therapeutic index (L1210 [2]) | ILS (L1210 [3]) [%] | maximal effective dose (L1210 [4]) [mg/kg/day] | Mean survival days (L1210 [5]) | half-life [6] [min] | LD50 [7] [mg/kg] | LD50 [8] [mg/kg]
1 | NC(=O)C(Cc1ccc(O)cc1)NC(=O)N(CCCl)N=O (centres undefined) | 2 | 10 | >342.5 | 16 | >35.4 |  |  | 
2 | CC(O)C(NC(=O)N(CCCl)N=O)C(N)=O (centres undefined) | 5 | 40 | >757.1 | 8 | >60 | 23.3 |  | 
3 | NC(=O)CNC(=O)N(CCCl)N=O | 5 | 36.4 | >679.2 | 16 | >60 | 44 | 22.4 | 21.2
4 | CC(NC(=O)N(CCCl)N=O)C(N)=O (centres undefined) | 5 | 14.3 | >710.8 | 8 | >60 | 37 |  | 
5 | NC(=O)C(Cc1ccccc1)NC(=O)N(CCCl)N=O (centres undefined) | 1 | 3.8 | >445.7 | 32 | >38.2 | 49.9 |  | 
6 | NC(=O)CCCNC(=O)N(CCCl)N=O | 5 | 7.3 | >733.3 | 16 | >60 | 72.5 |  | 
7 | CSCCC(NC(=O)N(CCCl)N=O)C(N)=O (centres undefined) | 0 | 5.9 | 277.8 | 16 | 27.2 | 38.1 |  | 
8 | NC(=O)CCNC(=O)N(CCCl)N=O | 5 | 15.2 | >733.3 | 16 | >60 | 61 |  | 
9 | CC(C)CC(NC(=O)N(CCCl)N=O)C(N)=O (centres undefined) | 5 | 11.4 | >757.1 | 24 | >60 | 48.3 |  | 
10 | NC(=O)C(CO)NC(=O)N(CCCl)N=O (centres undefined) | 5 | 40 | >757.1 | 8 | >60 | 19.8 |  | 
11 | NC(=O)C1CCCN1C(=O)N(CCCl)N=O (centres undefined) | 1 | 5.6 | >250 | 64 | >25.2 | 295 | 195 | 220
12 | CC(C)C(NC(=O)N(CCCl)N=O)C(N)=O (centres undefined) | 5 | 15.7 | >757.1 | 8 | >60 | 44.5 |  | 
13 | NC(=O)CC(NC(=O)N(CCCl)N=O)C(N)=O (centres undefined) | 2 | 15.7 | >494.4 | 8 | >42.8 | 32.1 |  | 
14 | CN(CC(N)=O)C(=O)N(CCCl)N=O [SARCNU] | 5 | 15.5 | >710 | 225 | >60 | 330 | 427 | 392
